Assay results as given in ChEMBL document CHEMBL4219255, “Targeting Transient Receptor Potential Vanilloid 1 (TRPV1) Channel Softly: The Discovery of Passerini Adducts as a Topical Treatment for Inflammatory Skin Disorders” (J Med Chem, 2018).

Key:
Mus musculus = test: Toxicity in C57BL/6 mouse assessed as change in body temperature at 3 mg/kg, iv after 120 mins; type: organism-based; conditions: in vivo, 2 h
Liver carboxylesterase 1 [1] = target: T1, Liver carboxylesterase 1 (Homo sapiens, UniProt P23141); test: Drug metabolism assessed as recombinant human CE1-mediated compound hydrolysis by measuring rate constant at 50 uM up to 60 mins by LC-UV analysis; type: ADME; conditions: 1 h
T1 sequence (P23141 whole entry): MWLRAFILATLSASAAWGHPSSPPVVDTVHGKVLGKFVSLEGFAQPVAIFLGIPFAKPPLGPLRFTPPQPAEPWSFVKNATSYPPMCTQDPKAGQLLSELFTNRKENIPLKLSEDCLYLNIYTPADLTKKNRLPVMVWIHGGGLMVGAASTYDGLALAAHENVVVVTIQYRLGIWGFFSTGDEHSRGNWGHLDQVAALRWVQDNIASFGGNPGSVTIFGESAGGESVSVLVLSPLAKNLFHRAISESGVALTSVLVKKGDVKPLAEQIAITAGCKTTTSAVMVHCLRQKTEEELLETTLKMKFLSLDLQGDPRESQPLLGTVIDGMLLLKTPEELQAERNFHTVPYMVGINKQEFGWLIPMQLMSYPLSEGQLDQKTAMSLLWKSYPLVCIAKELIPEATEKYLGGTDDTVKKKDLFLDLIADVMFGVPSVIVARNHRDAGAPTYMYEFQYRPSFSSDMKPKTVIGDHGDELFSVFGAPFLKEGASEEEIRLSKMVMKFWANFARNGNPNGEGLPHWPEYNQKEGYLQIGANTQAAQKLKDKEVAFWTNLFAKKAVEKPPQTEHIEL

[2] = target: T2, Liver carboxylesterase 1 (CE1) (Homo sapiens, UniProt P23141); test: Drug metabolism assessed as recombinant human CE1-mediated compound hydrolysis by measuring compound intrinsic clearance at 50 uM up to 60 mins by LC-UV analysis; type: ADME
T2 sequence (P23141 whole entry): T1 sequence (P23141 whole entry)

[3] = Drug metabolism in human fibroblast cells assessed as residual substrate levels at 50 uM up to 120 mins by HPLC-UV analysis; type: ADME, cell-based; conditions: read-out: Stability
[4] = Drug metabolism in human liver microsomes assessed as glucuronide metabolite formation at 50 uM in presence of UDPGA after 60 mins by LC-ESI-MS analysis; type: ADME, microsome; conditions: 1 h
[5] = Drug metabolism in human liver S9 fraction assessed as residual substrate levels at 50 uM up to 60 mins by HPLC-UV analysis; type: ADME, subcellular; conditions: read-out: Stability
Cocaine esterase [6] = target: T3, Cocaine esterase (Homo sapiens, UniProt O00748); test: Drug metabolism assessed as recombinant human CE2-mediated compound hydrolysis by measuring rate constant at 50 uM up to 60 mins by LC-UV analysis; type: ADME; conditions: 1 h
T3 sequence (O00748 whole entry): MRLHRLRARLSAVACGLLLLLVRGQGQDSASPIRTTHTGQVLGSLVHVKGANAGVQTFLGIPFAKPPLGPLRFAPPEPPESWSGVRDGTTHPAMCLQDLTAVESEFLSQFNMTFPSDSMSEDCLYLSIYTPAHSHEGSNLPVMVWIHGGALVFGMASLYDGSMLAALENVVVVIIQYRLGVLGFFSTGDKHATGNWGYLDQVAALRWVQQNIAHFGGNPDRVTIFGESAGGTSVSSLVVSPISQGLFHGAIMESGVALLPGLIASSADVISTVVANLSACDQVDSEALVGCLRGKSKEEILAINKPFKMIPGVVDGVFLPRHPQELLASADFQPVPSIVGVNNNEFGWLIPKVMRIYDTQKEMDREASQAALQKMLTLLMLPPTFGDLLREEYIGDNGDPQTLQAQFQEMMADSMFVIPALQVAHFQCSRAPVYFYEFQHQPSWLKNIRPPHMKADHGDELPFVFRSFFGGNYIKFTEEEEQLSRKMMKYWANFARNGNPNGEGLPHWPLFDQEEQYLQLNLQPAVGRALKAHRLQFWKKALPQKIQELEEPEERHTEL

Cocaine esterase (CE2) [7] = target: T4, Cocaine esterase (CE2) (Homo sapiens, UniProt O00748); test: Drug metabolism assessed as recombinant human CE2-mediated compound hydrolysis by measuring compound half life at 50 uM up to 60 mins by LC-UV analysis; type: ADME
T4 sequence (O00748 whole entry): T3 sequence (O00748 whole entry)

[8] = target: T2, Liver carboxylesterase 1 (CE1); test: Drug metabolism assessed as recombinant human CE1-mediated compound hydrolysis by measuring compound half life at 50 uM up to 60 mins by LC-UV analysis; type: ADME
[9] = Drug metabolism in human liver microsomes assessed as sulfate conjugate formation at 50 uM in presence of UDPGA after 60 mins by LC-ESI-MS analysis; type: ADME, microsome; conditions: 1 h
[10] = Drug metabolism in human HaCaT cells assessed as residual substrate levels at 25 uM up to 240 mins by HPLC-UV analysis; type: ADME, cell-based; conditions: read-out: Stability
[11] = Drug metabolism in human liver cytosol assessed as glucuronide metabolite formation at 50 uM in presence of UDPGA after 60 mins by LC-ESI-MS analysis; type: ADME, subcellular; conditions: 1 h
[12] = Drug metabolism in human plasma assessed as residual substrate levels at 100 uM up to 20 mins by HPLC-UV analysis; type: ADME, cell-free; conditions: read-out: Stability
[13] = Drug metabolism in human liver cytosol assessed as sulfate conjugate formation at 50 uM in presence of UDPGA after 60 mins by LC-ESI-MS analysis; type: ADME, subcellular; conditions: 1 h
[14] = target: T5, Transient receptor potential cation channel subfamily V member 1 (Homo sapiens, UniProt Q8NER1); test: Agonist activity at TRPV1 (unknown origin) expressed in human SH-SY5Y cells assessed as increase in calcium influx at 1 uM after 25 mins by Fluo-4 NW dye-based fluorescence assay relative to capsaicin
T5 sequence (Q8NER1 whole entry): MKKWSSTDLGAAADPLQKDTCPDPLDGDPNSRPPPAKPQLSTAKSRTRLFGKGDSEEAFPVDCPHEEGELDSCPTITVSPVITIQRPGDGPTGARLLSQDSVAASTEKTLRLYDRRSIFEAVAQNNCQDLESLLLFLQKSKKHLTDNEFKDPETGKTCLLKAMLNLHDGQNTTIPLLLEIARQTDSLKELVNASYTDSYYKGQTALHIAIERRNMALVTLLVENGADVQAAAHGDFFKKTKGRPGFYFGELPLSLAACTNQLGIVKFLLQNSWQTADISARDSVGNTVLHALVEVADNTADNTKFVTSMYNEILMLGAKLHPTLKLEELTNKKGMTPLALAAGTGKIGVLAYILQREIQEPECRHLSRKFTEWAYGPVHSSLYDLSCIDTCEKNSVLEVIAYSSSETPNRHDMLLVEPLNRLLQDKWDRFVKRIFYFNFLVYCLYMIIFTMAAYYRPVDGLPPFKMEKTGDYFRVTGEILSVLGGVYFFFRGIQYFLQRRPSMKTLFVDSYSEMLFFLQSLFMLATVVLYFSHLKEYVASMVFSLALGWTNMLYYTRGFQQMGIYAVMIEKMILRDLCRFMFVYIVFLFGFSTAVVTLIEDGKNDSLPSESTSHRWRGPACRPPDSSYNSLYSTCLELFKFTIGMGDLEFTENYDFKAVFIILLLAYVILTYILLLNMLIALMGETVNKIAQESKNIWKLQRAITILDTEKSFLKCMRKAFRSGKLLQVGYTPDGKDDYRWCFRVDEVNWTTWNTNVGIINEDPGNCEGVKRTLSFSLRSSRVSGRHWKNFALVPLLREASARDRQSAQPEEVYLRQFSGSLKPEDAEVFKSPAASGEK

[15] = target: T5, Transient receptor potential cation channel subfamily V member 1; test: Agonist activity at TRPV1 (unknown origin) expressed in human SH-SY5Y cells assessed as increase in calcium influx after 25 mins by Fluo-4 NW dye-based fluorescence assay; type: cell-based
[16] = Drug metabolism in human keratinocytes assessed as residual substrate levels at 50 uM up to 120 mins by HPLC-UV analysis; type: ADME, cell-based, Keratinocyte; conditions: read-out: Stability
Cocaine esterase (CE2) [17] = target: T4, Cocaine esterase (CE2); test: Drug metabolism assessed as recombinant human CE2-mediated compound hydrolysis by measuring compound half life at 50 uM up to 30 mins by LC-UV analysis; type: ADME
Summary of the method: (§1)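 Recombinant human carboxylesterase isoforms 1 and 2 were each incubated with the test ester. Hydrolysis was followed by HPLC-UV, tracking the disappearance of the substrate over incubation time relative to the initial amount. Chromatograms were also checked for peaks of the expected hydrolysis metabolites.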

Liver carboxylesterase 1 [18] = target: T1, Liver carboxylesterase 1; test: Drug metabolism assessed as recombinant human CE1-mediated compound hydrolysis by measuring rate constant at 50 uM up to 30 mins by LC-UV analysis; type: ADME; conditions: 0.5 h; summary of the method: as §1
Cocaine esterase [19] = target: T3, Cocaine esterase; test: Drug metabolism assessed as recombinant human CE2-mediated compound hydrolysis by measuring rate constant at 50 uM up to 30 mins by LC-UV analysis; type: ADME; conditions: 0.5 h; summary of the method: as §1
[20] = target: T2, Liver carboxylesterase 1 (CE1); test: Drug metabolism assessed as recombinant human CE1-mediated compound hydrolysis by measuring compound half life at 50 uM up to 30 mins by LC-UV analysis; type: ADME; summary of the method: as §1
[21] = target: T5, Transient receptor potential cation channel subfamily V member 1; test: Antagonist activity at TRPV1 (unknown origin) expressed in human SH-SY5Y cells assessed as inhibition of capsaicin-induced calcium increase after 25 mins by Fluo-4 NW dye-based fluorescence assay; type: cell-based
[22] = target: T5, Transient receptor potential cation channel subfamily V member 1; test: Antagonist activity at TRPV1 (unknown origin) expressed in human SH-SY5Y cells assessed as inhibition of capsaicin-induced calcium influx at 1 uM after 25 mins by Fluo-4 NW dye-based fluorescence assay relative to capsaicin; type: cell-based

SMILES	K (Liver carboxylesterase 1 [1])	microsomal CLint at 50 µM [2]	remaining at 2 h, 50 µM [3]	Drug metabolism [4]	remaining at 1 h, 50 µM [5]	K (Cocaine esterase [6])	half-life at 50 µM (Cocaine esterase (CE2) [7])	half-life at 50 µM [8]	Drug metabolism [9]	remaining at 4 h, 25 µM [10]	Drug metabolism [11]	remaining at 20 min, 100 µM [12]	Drug metabolism [13]	Activity [14]	EC50 [15]	remaining at 2 h, 50 µM [16]	further results
CC(C)(C)c1ccc(NC(=O)N2CCN(c3ncccc3Cl)CC2)cc1	–	–	–	–	–	–	–	–	–	–	–	–	–	–	–	–	Activity (Mus musculus): Toxic
CC(C)=CCC/C(C)=C/CC/C(C)=C/CC/C=C(\C)CC/C=C(\C)CCC(=O)OCC(=O)NCc1ccc(O)c(O)c1	0.0608 min⁻¹	56 µL/min/mg	59.6%	Metabolite_Notdetected	70.9%	0.0497 min⁻¹	14 min	11.4 min	Metabolite_Notdetected	97.9%	Metabolite_Notdetected	105%	Metabolite_Notdetected	78.4%	0.04 µM	70.2%	–
CCCCCCCCCCCC(=O)OCC(=O)NCc1ccc(O)c(OC)c1	–	–	19.5%	Metabolite_Notdetected	0%	–	–	–	Metabolite_Notdetected	84.5%	Metabolite_Notdetected	89.6%	Metabolite_Notdetected	65.1%	0.37 µM	22.2%	half-life at 50 µM (Cocaine esterase (CE2) [17]): 18.6 min; K (Liver carboxylesterase 1 [18]): 0.0465 min⁻¹; K (Cocaine esterase [19]): 0.0376 min⁻¹; half-life at 50 µM [20]: 14.9 min
COc1cc(CNC(=O)COC(=O)/C=C(\C)CCC=C(C)C)c(I)cc1O	0.0129 min⁻¹	13 µL/min/mg	100%	Metabolite_Notdetected	50.1%	0.0877 min⁻¹	7.9 min	53.8 min	Metabolite_Notdetected	99.5%	Metabolite_Notdetected	100%	Metabolite_Notdetected	–	–	104%	IC50 [21]: 0.09 µM; inhibition [22]: 90.1%
